Reference: ChEMBL document CHEMBL1131415, “Structure-activity relationships for antiplasmodial activity among 7-substituted 4-aminoquinolines” (J Med Chem, 1998)

Legend:
Assay type in all cases: functional, organism-based
[1] = system: Plasmodium falciparum; assay: In vitro antiplasmodial activity against chloroquine-sensitive Plasmodium falciparum Haiti 135
How it was run: (§1)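 Cloned P. falciparum (chloroquine-susceptible Haiti-13524 or chloroquine-resistant Indochina I), synchronous early ring stage, 2% red cell suspension at 0.2% parasitemia. Exposed to varying AQ concentrations 48 h, then same concentrations plus 0.5 µCi 3H-hypoxanthine for additional 18 h. IC50 from linear regression of percent inhibition of 3H-hypoxanthine accumulation vs log concentration; triplicate determinations, chloroquine control.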

[2] = system: Plasmodium falciparum; assay: In vitro anti-plasmodial activity against chloroquine-resistant Plasmodium falciparum Indochina I; how it was run: as §1
[3] = system: Plasmodium falciparum; assay: In vitro antiplasmodial activity against chloroquine-resistant Plasmodium falciparum Indochina I; how it was run: as §1

Compound | IC50 [1] [µM] | IC50 [2] [µM] | IC50 [3] [µM]
CCN(CC)CCCCCCCCCCCCNc1ccnc2cc(Br)ccc12 | 0.008 | 0.018 | –
CCN(CC)CC(C)Nc1ccnc2cc(F)ccc12 (stereo not drawn) | 0.03 | – | 0.06
CCN(CC)CCCCCCCCCCCCNc1ccnc2cc(OC)ccc12 | 0.017 | 0.09 | –
CCN(CC)CCCCCCCCCCNc1ccnc2cc(C(F)(F)F)ccc12 | 0.01 | 0.02 | –
CCN(CC)CCCC(C)Nc1ccnc2cc(F)ccc12 (stereo not drawn) | 0.02 | – | 0.5
CCN(CC)CCCNc1ccnc2cc(Cl)ccc12 | 0.005 | – | 0.006
CCN(CC)CCCNc1ccnc2cc(OC)ccc12 | 0.15 | – | 0.9
CCN(CC)CCCCCCCCCCCCNc1ccnc2cc(C(F)(F)F)ccc12 | 0.005 | 0.025 | –
CCN(CC)CCCC(C)Nc1ccnc2cc(C(F)(F)F)ccc12 (stereo not drawn) | 0.016 | – | 0.045
CCN(CC)CCCCCCCCCCCCNc1ccnc2cc(Cl)ccc12 | 0.013 | 0.011 | –
CCN(CC)CCNc1ccnc2cc(F)ccc12 | 0.035 | – | 0.06
CCN(CC)CCNc1ccnc2cc(C(F)(F)F)ccc12 | 0.03 | – | 0.041
CCN(CC)CCCC(C)Nc1ccnc2cc(Br)ccc12 (stereo not drawn) | 0.005 | – | 0.09
CCN(CC)CCCCCNc1ccnc2cc(Cl)ccc12 | 0.006 | – | 0.058
CCN(CC)CCNc1ccnc2cc(Br)ccc12 | 0.007 | – | 0.007
CCN(CC)CCCCCCCCCCNc1ccnc2cc(I)ccc12 | 0.006 | 0.016 | –
CCN(CC)CCCNc1ccnc2cc(I)ccc12 | 0.003 | – | 0.004
CCN(CC)CCCCCCCCCCNc1ccnc2cc(Cl)ccc12 | 0.006 | 0.013 | –
CCN(CC)CCNc1ccnc2cc(OC)ccc12 | 0.048 | – | 0.155
CCN(CC)CCCNc1ccnc2cc(F)ccc12 | 0.023 | – | 0.12

Compound | IC50 [1] [µM] | IC50 [2] [µM] | IC50 [3] [µM]
CCN(CC)CCCNc1ccnc2cc(Br)ccc12 | 0.004 | – | 0.006
CCN(CC)CC(C)Nc1ccnc2cc(Br)ccc12 (stereo not drawn) | 0.011 | – | 0.012
CCN(CC)CC(C)Nc1ccnc2cc(OC)ccc12 (stereo not drawn) | 0.094 | – | 0.18
CCN(CC)CCCCCCCCNc1ccnc2cc(Cl)ccc12 | 0.004 | 0.041 | –
CCN(CC)CCCCCCCCCCCCNc1ccnc2cc(I)ccc12 | 0.01 | 0.02 | –
CCN(CC)CC(C)Nc1ccnc2cc(I)ccc12 (stereo not drawn) | 0.007 | – | 0.007
CCN(CC)CCNc1ccnc2cc(Cl)ccc12 | 0.007 | – | 0.005
CCN(CC)CCCC(C)Nc1ccnc2cc(OC)ccc12 (stereo not drawn) | 0.055 | – | 3
CCN(CC)CCCCCCNc1ccnc2cc(Cl)ccc12 | 0.005 | – | 0.056
CCN(CC)CC(C)Nc1ccnc2cc(C(F)(F)F)ccc12 (stereo not drawn) | 0.05 | – | 0.05
CCN(CC)CCCCCCCCCCNc1ccnc2cc(F)ccc12 | 0.007 | 0.04 | –
CCN(CC)CCCCCCCCCCNc1ccnc2cc(Br)ccc12 | 0.006 | 0.017 | –
CCN(CC)CCCC(C)Nc1ccnc2cc(I)ccc12 (stereo not drawn) | 0.004 | – | 0.035
CCN(CC)CC(C)Nc1ccnc2cc(Cl)ccc12 (stereo not drawn) | 0.008 | – | 0.01
CCN(CC)CCCCCCCCCCNc1ccnc2cc(OC)ccc12 | 0.01 | 0.17 | –
CCN(CC)CCNc1ccnc2cc(I)ccc12 | 0.006 | – | 0.006
CCN(CC)CCCNc1ccnc2cc(C(F)(F)F)ccc12 | 0.015 | – | 0.018
CCN(CC)CCCCCCCCCCCCNc1ccnc2cc(F)ccc12 | 0.008 | 0.025 | –
CCN(CC)CCCCNc1ccnc2cc(Cl)ccc12 | 0.005 | – | 0.051
